# Source: ChEMBL document CHEMBL3872252, “New bithiazolyl hydrazones: Novel synthesis, characterization and antitubercular evaluation” (Bioorg Med Chem Lett, 2017)
# What was measured:
# [1] = test system: Staphylococcus aureus; assay: Growth inhibition of Staphylococcus aureus at 10 ug/ml; assay type: functional; conditions: read-out: GI
# [2] = test system: Bacillus subtilis; assay: Growth inhibition of Bacillus subtilis at 10 ug/ml; assay type: functional; conditions: read-out: GI
# [3] = test system: Bacillus subtilis; assay: Growth inhibition of Bacillus subtilis at 3 ug/ml; assay type: functional; conditions: read-out: GI
# In short: (§1)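 Screened against Gram-negative E. coli and P. aeruginosa and Gram-positive S. aureus and B. subtilis. Compound was tested at 3 µg/ml, and the read-out is percent growth inhibition.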
# [4] = Antitubercular activity against Mycobacterium tuberculosis H37Ra ATCC 25177 active stage infected in human THP1 cells measured on day 8 by nitrate reductase assay; assay type: functional, THP-1; conditions: ATCC 25177, 192 h
# [5] = test system: Pseudomonas aeruginosa; assay: Growth inhibition of Pseudomonas aeruginosa at 10 ug/ml; assay type: functional; conditions: read-out: GI
# [6] = test system: Bacillus subtilis; assay: Growth inhibition of Bacillus subtilis at 30 ug/ml; assay type: functional; conditions: read-out: GI
# [7] = Selectivity index, ratio of GI50 for human HCT116 cells to MIC90 for Mycobacterium bovis BCG ATCC 35743 active stage; assay type: toxicity, cell-based, HCT-116; conditions: read-out: Selectivity Index
# In short: (§2)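 Cytotoxicity was measured on human MCF-7, HCT116 and THP-1 cells by MTT assay, with paclitaxel as reference. GI50 is the concentration inhibiting 50% of cell growth. The selectivity index is GI50 for the given cell line divided by MIC90 for the given mycobacterial strain and stage.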
# [8] = Selectivity index, ratio of GI50 for human HCT116 cells to MIC90 for Mycobacterium tuberculosis H37Ra ATCC 25177 dormant stage; assay type: toxicity, cell-based, HCT-116; conditions: read-out: Selectivity Index
# In short: (§3)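 Cytotoxicity was measured on human MCF-7, HCT116 and THP-1 cells by MTT assay, with paclitaxel as reference. The selectivity index is GI50 for the given cell line divided by MIC90 for the given mycobacterial strain and stage.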
# [9] = test system: Staphylococcus aureus; assay: Antibacterial activity against Staphylococcus aureus; assay type: functional
# [10] = test system: Escherichia coli; assay: Antibacterial activity against Escherichia coli; assay type: functional
# [11] = Selectivity index, ratio of GI50 for human HCT116 cells to MIC90 for Mycobacterium tuberculosis H37Ra ATCC 25177 active stage; assay type: toxicity, cell-based, HCT-116; conditions: read-out: Selectivity Index; in short: as §2
# [12] = test system: Pseudomonas aeruginosa; assay: Growth inhibition of Pseudomonas aeruginosa at 3 ug/ml; assay type: functional; conditions: read-out: GI; in short: as §1
# [13] = test system: Staphylococcus aureus; assay: Growth inhibition of Staphylococcus aureus at 30 ug/ml; assay type: functional; conditions: read-out: GI
# [14] = test system: Pseudomonas aeruginosa; assay: Growth inhibition of Pseudomonas aeruginosa at 30 ug/ml; assay type: functional; conditions: read-out: GI
# [15] = Selectivity index, ratio of GI50 for human THP1 cells to MIC90 for Mycobacterium tuberculosis H37Ra ATCC 25177 dormant stage; assay type: toxicity, cell-based, THP-1; conditions: read-out: Selectivity Index; in short: as §3
# [16] = Antitubercular activity against Mycobacterium tuberculosis H37Ra ATCC 25177 dormant stage measured on day 12 by XTT reduction menadione based two-fold dilution assay; assay type: functional; conditions: ATCC 25177, 288 h
# In short: (§4)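 M. tuberculosis H37Ra ATCC 25177 was exposed to 0.7–100 μg/mL in two-fold steps (0.7, 1.5, 3.1 … 100). Active stage was read after 8 days and dormant stage after 12 days of incubation. Inhibition was read by XTT reduction menadione assay (XRMA), absorbance 470 nm. MIC90 is the concentration giving ≥90% inhibition (µg/mL).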
# [17] = Antitubercular activity against Mycobacterium bovis BCG ATCC 35743 dormant stage measured on day 12 by nitrate reductase based two-fold dilution assay; assay type: functional, Mycobacterium bovis BCG str. ATCC 35743; conditions: Mycobacterium tuberculosis variant bovis BCG, ATCC 35743, 288 h
# [18] = Cytotoxicity against human HCT116 cells by MTT assay; assay type: toxicity, cell-based, HCT-116
# [19] = test system: Escherichia coli; assay: Growth inhibition of Escherichia coli at 30 ug/ml; assay type: functional; conditions: read-out: GI
# [20] = test system: Escherichia coli; assay: Growth inhibition of Escherichia coli at 3 ug/ml; assay type: functional; conditions: read-out: GI; in short: as §1
# [21] = test system: Pseudomonas aeruginosa; assay: Antibacterial activity against Pseudomonas aeruginosa; assay type: functional
# [22] = Cytotoxicity against human MCF7 cells by MTT assay; assay type: toxicity, cell-based
# [23] = test system: Bacillus subtilis; assay: Antibacterial activity against Bacillus subtilis; assay type: functional
# [24] = Selectivity index, ratio of GI50 for human HCT116 cells to MIC90 for Mycobacterium bovis BCG ATCC 35743 dormant stage; assay type: toxicity, cell-based, HCT-116; conditions: read-out: Selectivity Index; in short: as §3
# [25] = Cytotoxicity against human THP1 cells by MTT assay; assay type: toxicity, cell-based, THP-1
# [26] = test system: Staphylococcus aureus; assay: Growth inhibition of Staphylococcus aureus at 3 ug/ml; assay type: functional; conditions: read-out: GI; in short: as §1
# [27] = Antitubercular activity against Mycobacterium tuberculosis H37Ra ATCC 25177 dormant stage infected in human THP1 cells measured on day 12 by nitrate reductase assay; assay type: functional, THP-1; conditions: ATCC 25177, 288 h
# [28] = Antitubercular activity against Mycobacterium tuberculosis H37Ra ATCC 25177 active stage measured on day 8 by XTT reduction menadione based two-fold dilution assay; assay type: functional; conditions: ATCC 25177, 192 h; in short: as §4
# [29] = Antitubercular activity against Mycobacterium bovis BCG ATCC 35743 active stage measured on day 8 by nitrate reductase based two-fold dilution assay; assay type: functional, Mycobacterium bovis BCG str. ATCC 35743; conditions: Mycobacterium tuberculosis variant bovis BCG, ATCC 35743, 192 h
# [30] = test system: Escherichia coli; assay: Growth inhibition of Escherichia coli at 10 ug/ml; assay type: functional; conditions: read-out: GI
structure (smiles),measurement,setting,value
C/C(=N\Nc1nc(-c2ccc(Br)cc2)cs1)c1sc(-c2ccccc2)nc1C,inhibition of growth at 10 µg/mL,[1],94.3%
same,inhibition of growth at 10 µg/mL,[2],93.8%
same,inhibition of growth at 3 µg/mL,[3],92.3%
same,MIC90,[4],> 100 µg/mL
same,inhibition of growth at 10 µg/mL,[5],95.8%
same,inhibition of growth at 30 µg/mL,[6],96.5%
same,selectivity ratio,[7],1
same,selectivity ratio,[8],1
same,IC50,[9],0.453 µg/mL
same,MIC,[9],1.84 µg/mL
same,IC50,[10],0.475 µg/mL
same,MIC,[10],1.14 µg/mL
same,selectivity ratio,[11],1
same,inhibition of growth at 3 µg/mL,[12],94.3%
same,inhibition of growth at 30 µg/mL,[13],96.8%
same,inhibition of growth at 30 µg/mL,[14],98.4%
same,selectivity ratio,[15],1
same,IC50,[16],0.14 µg/mL
same,MIC90,[16],57.7 µg/mL
same,IC50,[17],> 100 µg/mL
same,MIC90,[17],> 100 µg/mL
same,GI50,[18]; HCT116 cells,55.6 µg/mL
same,GI90,[18]; hct-116,> 100 µg/mL
same,inhibition of growth at 30 µg/mL,[19],96.7%
same,inhibition of growth at 3 µg/mL,[20],93%
same,IC50,[21],0.416 µg/mL
same,MIC,[21],1.05 µg/mL
same,GI50,[22]; MCF7 cells,26.3 µg/mL
same,GI90,[22]; mcf7,> 100 µg/mL
same,IC50,[23],0.526 µg/mL
same,MIC,[23],1.95 µg/mL
same,selectivity ratio,[24],1
same,GI50,[25]; THP1 cells,48.9 µg/mL
same,GI90,[25]; thp-1,> 100 µg/mL
same,inhibition of growth at 3 µg/mL,[26],92.8%
same,MIC90,[27],> 100 µg/mL
same,IC50,[28],0.18 µg/mL
same,MIC90,[28],> 100 µg/mL
same,IC50,[29],> 100 µg/mL
same,MIC90,[29],> 100 µg/mL
same,inhibition of growth at 10 µg/mL,[30],94.4%
